EBNA-1 inh: blocks EBNA-1 binding to DNA; EBNA-1 DNA binding, fluorescence polarization; inhibition, % at 14.8 µM; 0.34% of 300,000 active; AID 1950; in the data active = inhibition above about 28%
GSTO1 inh: GSTO1 inhibition, counter-screen for RBBP9 inhibitors | P78417 | recombinant GSTO1, activity-based probe fluorescence polarization | inhibition, % at 5.96 µM | 1.1% of 300,000 active | AID 1974;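 active = inhibition above the campaign mean inhibition plus 3 SD, cut at about 35% in these data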;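 note: 0% = GSTO1-1 with DMSO and 100% = wells lacking GSTO1-1 enzyme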
proCasp3 act: procaspase-3 (human) activation; P42574; activation, % at 8.5 µM; 0.11% of 330,000 active; recombinant procaspase-3 D3A, Ac-DEVD-pNA absorbance 405 nm;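 active = activation above the mean of all tested compounds plus 3 SD, cut at about 21% in these data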;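 note: 0% = DMSO alone and 100% = DMSO wells spiked with extra 5 µM PC-3 D3A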
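Evaluation: percent activation relative to control range; Material: Procaspase-3 D3A mutant, all three cleavage aspartates alanine; Compound: single dose, 8.5 µM nominal compound, 0.8% DMSO; Replication: one well per compound; Signal: absorbance at 405 nm, 0 and 120 min; Schedule: 1 h preincubation plus 2 h reaction at 25 °C.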
proCasp7 act: counter-screen for procaspase-3 activators: activators of human procaspase-7 | activation, % at 8.5 µM | AID 463210 | 0.093% of 330,000 active | P55210 | recombinant procaspase-7, Ac-DEVD-pNA absorbance 405 nm; D23A/D198A/D206A triple mutant, cannot self-cleave; scale: DMSO 0, 5 µM enzyme 100;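 active = percent activation above the screen-wide mean plus 3 SD, cut at about 25% in these data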
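Test system: Procaspase-7 triple mutant (PC-7 D3A). Also added: Ac-DEVD-pNA substrate, 400 µM as added. Schedule: 1 h enzyme–compound preincubation and 2 h substrate reaction, both 25 °C. Signal: p-Nitroaniline absorbance at 405 nm, read at 0 and 120 min. Control set: low DMSO alone, high DMSO plus 5 µM PC-7.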
Apaf-1 inh: inhibitors of human Apaf-1 apoptosome; reconstituted apoptosome caspase-3 activity, DEVD-Rh110 fluorescence; 0.71% of 330,000 active; AID 489030; inhibition, % at 20 µM; active = inhibition of at least 40% at 20 µM;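 note: plate controls were DMSO wells for no effect and DEVD-CHO caspase inhibitor wells for full effect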
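Material: reconstituted apoptosome with Apaf-1, cytochrome c, caspase-9, procaspase-3, dATP. Technique: Rh110 fluorescence intensity. Buffer or medium: pH 7.5 Hepes buffer with CHAPS, BSA, DTT. Times: 30 min plus 50 min, RT.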
ZTA DNA inh: counter-screen for EBNA-1 inhibitors: inhibitors of Epstein-Barr virus ZTA. ZTA-DNA binding, fluorescence polarization. AID 2234. inhibition, % at 11 µM. P03206. 0.15% of 320,000 active; in the data active = inhibition above about 33%
EBNA-1 confirm: EBNA-1 (EBV) inhibition, confirmation | shares compounds with EBNA-1 inh | Recombinant EBNA-1 DBD, Cy5-DNA fluorescence polarization | 35% of 830 active | inhibition, % at 14.8 µM;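 active = mean inhibition across replicates above a set limit taken from the earlier primary screen, cut at about 28% in these data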;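 note: plate controls were EBNA-1 protein with DMSO for no effect and wells lacking EBNA-1 for full effect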
ZTA counter trip: ZTA (EBV) inhibition, triplicate counter-screen; AID 2328; 830 tested, under 10 active; shares compounds with EBNA-1 inh; inhibition, % at 11.1 µM; Zta-ZRE DNA binding, Cy5 fluorescence polarization;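 active = mean inhibition over triplicates above a set limit taken from the primary EBNA-1 screen, cut at about 37% in these data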;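 note: purified full length Zta protein with Cy5 labeled ZRE DNA probe; 0% = Zta with DMSO and 100% = wells lacking Zta protein; inhibitors lower polarization by freeing the labeled DNA probe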
GSTO1 confirm: GSTO1 (human) inhibition, confirmation; shares compounds with GSTO1 inh; 54% of 2,400 active; recombinant GSTO1, probe fluorescence polarization; inhibition, % at 5.96 µM; AID 2176;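 active = inhibition above the primary screen's cutoff, its mean inhibition plus 3 SD, cut at about 35% in these data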;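 note: loss of polarization as inhibitors block binding of rhodamine sulfonate ester activity probe; 0% = GSTO1 with DMSO and 100% = wells lacking GSTO1 enzyme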
procasp7 triplic: activates human procaspase-7, counter-screen for procaspase-3 activators | shares compounds with proCasp3 act | recombinant procaspase-7, Ac-DEVD-pNA absorbance; asp23/198/206-to-Ala mutant, cannot self-cleave | activation, % at 8.5 µM | 210 tested, under 10 active | AID 488941;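 active = mean activation above a set limit taken from an earlier procaspase-7 screen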;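 note: 0% = DMSO wells and 100% = DMSO plus 5 µM procaspase-7 enzyme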
proCasp3 confirm: procaspase-3 (human) activation, confirmed; 10% of 210 active; shares compounds with proCasp3 act; recombinant PC-3 D3A, Ac-DEVD-pNA absorbance 405 nm; 100% is higher-enzyme control; activation, % at 8.5 µM;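 active = mean activation above a set limit carried over from the earlier primary screen, cut at about 22% in these data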
PC3 D3A act: counter-screen for dual procaspase-3/7 activators: human procaspase-3 activation; shares compounds with proCasp7 act; recombinant PC-3 D3A, Ac-DEVD-pNA absorbance 405 nm; aspartates 9, 28, 175 changed to alanine; 100% = enzyme control; activation, % at 8.5 µM; 290 tested, under 10 active; AID 493114;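 active = mean percent activation across triplicates above a set limit taken from the earlier primary procaspase-3 screen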;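 note: 0% = DMSO wells and 100% = DMSO wells with 5 µM added PC-3 D3A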
Procasp7 act: procaspase-7 (human) activation, dual activator confirmation. shares compounds with proCasp7 act. recombinant procaspase-7, Ac-DEVD-pNA absorbance 405 nm; D23A/D198A/D206A mutant that cannot self-cleave. activation, % at 8.5 µM. 290 tested, under 10 active;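 active = mean activation above a set limit carried over from the earlier primary screen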;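 note: 0% = DMSO only and 100% = DMSO with added 5 µM PC-7 enzyme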
Apaf-1 inh conf: Apaf-1 inhibition, single-dose confirmed; shares compounds with Apaf-1 inh; reconstituted apoptosome, caspase-3 DEVD-Rh110 fluorescence; inhibition, % at 20 µM; 25% of 1,800 active;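 active = mean inhibition of at least 40% at 20 µM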;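 note: plate controls were DMSO wells for no effect and DEVD-CHO caspase inhibitor control wells for full effect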
Rh110 quench: Rh110 signal interference in Apaf-1 inhibitor counter-screen; Rh110 fluorescence interference, quenched caspase reaction; 1,800 tested, under 10 active; AID 504615; activation (fluorescence interference), % at 20 µM; shares compounds with Apaf-1 inh;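 active = signal rise of 40% or more at 20 µM, treated as a fluorescence artifact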
Apaf1 inh interf: counter-screen for Apaf-1 inhibitors: fluorescence interference, dose response; shares compounds with Apaf-1 inh; fluorescence interference counterscreen, Apaf-1 assay format; IC50, µM; 460 tested, under 10 active; AID 588538; call rule not given here
* = called active by the depositor; . = not tested or not shown. Compounds with a hit are over-represented: about 1.8% of the library has one in this group of screens.

SMILES | EBNA-1 inh | GSTO1 inh | proCasp3 act | proCasp7 act | Apaf-1 inh | ZTA DNA inh | EBNA-1 confirm | ZTA counter trip | others
O=C(CCCN1C(=O)/C(=C/c2cccs2)SC1=S)NNC(=O)c1ccccc1O | 40.1* | -3.0 | -0.8 | -5.5 | 10.1 | 19.7 | 20.4 | 7.6
CCc1nnc(N/N=C/c2ccc(O)c(OC)c2)n1N | 13.4 | 19.8 | -0.4 | -15.9 | -11.3 | 5.9 | . | .
CC(=O)c1c(C)[nH]c(C(=O)NNC(=O)COc2cc(C)cc(C)c2)c1C | . | . | . | . | -4.1 | . | . | .
CCOc1ccc(N2C(=O)CC(NC3CCN(C(=O)c4cccc(Cl)c4)CC3)C2=O)cc1 (configuration not stated) | 50.1* | 5.3 | -26.9 | -42.7 | -3.4 | 27.2 | -9.5 | -7.6
Oc1ccc(NCc2ccccc2OCc2ccccc2F)cc1 | 2.5 | 73.7* | 0.4 | -17.6 | 92.1* | -7.7 | . | . | GSTO1 confirm=9.5;Apaf-1 inh conf=30.0;Rh110 quench=10.2
NS(=O)(=O)c1cccc(NC(=O)CSc2nnc(C3CC3)n2-c2ccccc2)c1 | . | . | -15.5 | -6.4 | -2.2 | . | . | .
Cc1ccc(C)c(N(CC(=O)Nc2ccc(-c3nc4ccc(C)cc4s3)cc2)S(C)(=O)=O)c1 | 36.0* | -6.8 | 24.1* | 23.8 | 9.3 | 9.1 | 2.6 | -9.6 | procasp7 triplic=17.0;proCasp3 confirm=23.3*
NC(=O)c1nsc(C(=O)N(c2ccccc2)C(C(=O)NC2CCCCC2)c2ccc(O)cc2)c1N (configuration not stated) | 0.5 | -5.5 | 0.4 | 6.1 | 9.2 | -2.2 | . | .
O=C(Nc1cccc(C(F)(F)F)c1)c1ccc2nc(-c3ccco3)c(-c3ccco3)nc2c1 | 68.0* | 49.7* | -8.4 | -11.1 | 65.8* | -21.2 | 4.0 | 8.4 | GSTO1 confirm=6.8;Apaf-1 inh conf=43.6*;Rh110 quench=1.7;Apaf1 inh interf=>100
CCCCN(C(=O)c1cccc(-n2cccc2)c1)c1c(N)n(Cc2ccccc2)c(=O)[nH]c1=O | 30.7* | 57.9* | 4.3 | -7.0 | 19.4 | 22.4 | -4.5 | -6.8 | GSTO1 confirm=3.0
C=CCn1c(=NC(=O)c2cc(-c3cccs3)nc3ccccc23)sc2cc(S(N)(=O)=O)ccc21 | 28.8* | -13.5 | 77.8* | 14.4 | -3.1 | 7.0 | 21.6 | 10.2 | procasp7 triplic=14.9;proCasp3 confirm=20.0
COc1ccccc1N1CCN(C(=O)C(=O)c2c[nH]c3ccccc23)CC1 | -7.8 | 6.4 | 0.9 | -6.3 | 5.5 | -8.3 | . | .
O=c1oc2c(O)c(O)cc3c(=O)oc4c(O)c(O)cc1c4c23 | 38.6* | 70.4* | -0.6 | -1.9 | . | 25.9 | 46.7* | 36.9*
CC(=O)c1ccc(S(=O)(=O)Nc2ccc(C(=O)NCCCn3ccnc3)cc2)cc1 | . | . | 1.6 | 7.3 | 6.0 | -5.0 | . | .
COc1ccc(NC(=O)c2ccc3[nH]c(C)c(C)c3c2)cc1 | . | . | . | . | 11.4 | . | . | .
CCCOc1ccc(C(=O)NNC(=O)CCNC(=O)c2ccco2)cc1OC | -12.4 | -3.5 | 6.1 | -3.6 | 0.8 | -8.1 | . | .
Cc1ccc(NC2=C(N3CCOCC3)C(=O)c3ccccc3C2=O)cc1 | -1.8 | 48.0* | -1.7 | -6.5 | 59.0* | -2.0 | . | . | GSTO1 confirm=21.1;Apaf-1 inh conf=81.1*;Rh110 quench=9.3;Apaf1 inh interf=>100
O=[N+]([O-])c1ccc(C[n+]2cc(-c3ccc(Cl)c(Cl)c3)n3c2CCCCC3)cc1 | 33.1* | -0.3 | 4.4 | 11.4 | 3.6 | -6.0 | 0.1 | 10.3
O=C(CSCc1ccc(Cl)cc1)N/N=C/c1ccc(OCC(=O)Nc2ccccc2)cc1 | 51.6* | -5.3 | 1.6 | 28.5* | 28.5 | 7.9 | 29.3* | 1.1 | PC3 D3A act=0.0;Procasp7 act=0.6
O=S(=O)(Nc1cc(Sc2cccc3cccnc23)c(O)c2ccccc12)c1ccc(F)cc1 | 32.7* | 57.5* | -12.0 | -11.9 | . | 17.1 | 9.9 | 3.4 | GSTO1 confirm=25.3
Cc1ccc(NC(=O)CSc2ccc(-c3ccc4c(c3)OCO4)nn2)cc1F | 52.3* | 0.4 | 4.3 | 0.3 | 5.5 | -10.0 | 68.2* | 1.0
Cc1ccc(NC(=S)Nc2cccc3ccccc23)cc1 | -10.6 | 2.1 | -9.3 | -15.3 | 31.5 | -21.8 | . | .
c1ccc(CNc2c3ccccc3nc3ccccc23)cc1 | 4.4 | -4.6 | -3.2 | 1.4 | 2.8 | 3.8 | . | .
CCCCn1c(N)c(N(CC(C)C)C(=O)c2ccc(OCC3CCCO3)cc2)c(=O)[nH]c1=O (configuration not stated) | 5.0 | -6.6 | -14.6 | 4.2 | -2.1 | 10.3 | . | .
COc1ccc(C(CNC(=O)c2cccc(S(=O)(=O)Nc3ccc(C)cc3)c2)N2CCCCC2)cc1 (configuration not stated) | -19.9 | 3.1 | -2.0 | 2.2 | 17.2 | 7.3 | . | .
Cn1c(C(=O)N2CCN(c3nc4ccccc4s3)CC2)cc2sccc21 | 50.9* | -2.8 | -1.2 | -2.1 | 40.7* | 6.6 | 30.8* | 2.5 | Apaf-1 inh conf=33.4;Rh110 quench=2.9

From PubChem
